Active and inactive are the calls of the source. The rule behind the calls is not given here.
Assays:
[1] = target: MAP kinase p38 (Homo sapiens) (UniProt O15264+Q15759+Q16539+P53778); assay: Modulation of p38 MAPK in human A549 cells assessed as increase in cleaved caspase-3 level measured after 24 hrs in presence of p38 inhibitor SB203580 by Western blot analysis; assay type: cell-based
Outline: (§1)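 A549 cells pre-incubated for 30 min with 12.1 μM kinase inhibitor: SB203580 (p38), SP600125 (JNK), FR180204 (ERK) or LY10249 (Akt). Compound treatment followed for 24 h. Lysates (30 μg protein) analysed by 12% SDS-PAGE and nitrocellulose immunoblot with HRP detection. Three independent experiments, mean ± SD.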

A549 [2] = assay: Induction of apoptosis in human A549 cells assessed as increase in cleaved PARP expression at 3 uM by Western blot analysis; assay type: functional, cell-based; conditions: TDE = time-dependent effect
Outline: (§2)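 A549 cells exposed to 3 μM for 3, 6, 12 or 24 h; where NAC is used, 10 mM NAC is added 30 min before 24 h treatment. Lysate protein (30 μg) is run on 12% SDS-PAGE, blotted to nitrocellulose, blocked in 5% milk, primary antibody overnight at 4°C, then HRP anti-IgG. β-actin loading control; densitometry; three independent experiments, mean ± SD.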

A549 [3] = assay: Inhibition of ERK phosphorylation in human A549 cells at 3 uM after 3 to 24 hrs by Western blot analysis; assay type: cell-based
Outline: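 A549 cells exposed to 3 μM for 3, 6, 12 or 24 h. Lysate protein (30 μg) run on 12% SDS-PAGE and blotted to nitrocellulose. Membranes blocked in 5% skim milk, primary antibodies at 4°C overnight, then HRP anti-IgG secondary for 1 h at room temperature. β-actin was the internal control. Bands quantified by densitometry; three independent experiments, mean ± SD.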

A549 [4] = assay: Induction of apoptosis in human A549 cells assessed as decrease in Bcl-2 expression at 3 uM after 24 hrs by Western blot analysis; assay type: functional, cell-based; outline: as §2
IMR-90 = assay: Cytotoxicity against human IMR90 cells assessed as reduction in cell viability after 24 hrs by MTT assay; assay type: cell-based; conditions: imr-90, 24 h
Outline: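 Log-phase cells seeded at 1 × 10⁴ per well. Lung cancer lines (A549, NCI-H23, NCI-H460) and normal lines (IMR-90, QSG-7701, HEK-293A) each exposed to 1, 3, 10, 30 and 100 μM for 24 h. MTT (5 mg/mL stock) added for 2 h at 37°C, formazan dissolved in DMSO, absorbance read at 490 nm. Three independent experiments, mean ± SD.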

A549 [5] = assay: Cell cycle arrest in human A549 cells assessed as increase in p21 levels at 3 uM by Western blot analysis; assay type: functional, cell-based; conditions: TDE = time-dependent effect; outline: as §2
A549 [6] = assay: Induction of apoptosis in human A549 cells assessed as apoptotic morphological changes at 3 uM by Annexin V-FITC/propidium iodide staining-based flow cytometric analysis; assay type: functional, cell-based; conditions: TDE = time-dependent effect
A549 [7] = assay: Induction of apoptosis in human A549 cells assessed as late apoptotic cells at 3 uM after 3 hrs by Annexin V-FITC/propidium iodide staining-based flow cytometric analysis (reference value: 4.52%); assay type: functional
[8] = target: T1, c-Jun N-terminal kinase, JNK (Homo sapiens) (UniProt P45983+P53779+P45984); assay: Modulation of JNK in human A549 cells assessed as increase in cleaved caspase-3 measured after 24 hrs in presence of JNK inhibitor-SP600125 by Western blot analysis; assay type: cell-based
A549 [9] = assay: Cell cycle arrest in human A549 cells assessed as accumulation of cells at G1 phase at 3 uM after 12 hrs by propidium iodide staining-based flow cytometric analysis (reference value: 57.65%); assay type: functional
[10] = target: T1, c-Jun N-terminal kinase, JNK (Homo sapiens); assay: Activation of JNK phosphorylation in human A549 cells at 3 uM after 3 to 24 hrs by Western blot analysis; assay type: cell-based; outline: as §2
A549 [11] = assay: Induction of apoptosis in human A549 cells at 3 uM by Annexin V-FITC/propidium iodide staining-based flow cytometric analysis; assay type: functional, cell-based; conditions: TDE = time-dependent effect
Outline: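 A549 cells seeded at 1 × 10⁵ cells/well, exposed to 3 μM for 3, 6, 12 and 24 h. Then incubated in binding buffer and stained with Annexin V-FITC and PI for 20 min in the dark. Apoptotic cells were scored by fluorescence microscopy and flow cytometry. Three independent experiments, mean ± SD.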

A549 [12] = assay: Induction of ROS generation in human A549 cells assessed as intracellular ROS level at 3 uM after 3 hrs by DCFH-DA staining-based flow cytometric analysis (reference value: 51.8%); assay type: functional
Outline: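 A549 cells loaded with DCFH-DA (10 μM per legend) for 30 min, then exposed to 3 μM at 37°C for 3, 6, 12 or 24 h. After two PBS washes, intracellular fluorescence is quantified by flow cytometry. Three independent experiments, mean ± SD.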

[13] = target: RAC-alpha serine/threonine-protein kinase (Homo sapiens) (UniProt P31749); assay: Modulation of AKT in human A549 cells assessed as decrease in cyclinD1 levels measured after 24 hrs in presence of Akt inhibitor-LY10249 by Western blot analysis; assay type: cell-based; outline: as §1
A549 [14] = assay: Cell cycle arrest in human A549 cells assessed as accumulation of cells at G2 phase at 3 uM after 24 hrs by propidium iodide staining-based flow cytometric analysis (reference value: 24.02%); assay type: functional
A549 [15] = assay: Induction of apoptosis in human A549 cells assessed as early apoptotic cells at 3 uM after 24 hrs by Annexin V-FITC/propidium iodide staining-based flow cytometric analysis (reference value: 2.73%); assay type: functional
A549 [16] = assay: Induction of apoptosis in human A549 cells assessed as early apoptotic cells at 3 uM after 6 hrs by Annexin V-FITC/propidium iodide staining-based flow cytometric analysis (reference value: 2.73%); assay type: functional
[17] = target: RAC-alpha serine/threonine-protein kinase (Homo sapiens) (UniProt P31749); assay: Inhibition of AKT phosphorylation in human A549 cells at 3 uM measured after 24 hrs in presence of NAC by Western blot analysis; assay type: cell-based
Outline: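 A549 cells pretreated with 10 mM NAC for 30 min, then exposed to compound for 24 h. Lysate protein (30 μg) resolved on 12% SDS-PAGE and transferred to nitrocellulose. Probed with primary antibodies overnight at 4°C, then HRP secondary. Band densities from three independent experiments, mean ± SD.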

A549 [18] = assay: Cell cycle arrest in human A549 cells assessed as accumulation of cells at G2 phase at 3 uM after 6 hrs by propidium iodide staining-based flow cytometric analysis (reference value: 24.02%); assay type: functional
A549 [19] = assay: Modulation of ERK in human A549 cells assessed as increase in cleaved caspase-3 measured after 24 hrs in presence of ERK inhibitor-FR180204 by Western blot analysis; assay type: cell-based; outline: as §1
A549 [20] = assay: Induction of apoptosis in human A549 cells assessed as late apoptotic cells at 3 uM after 24 hrs by Annexin V-FITC/propidium iodide staining-based flow cytometric analysis (reference value: 4.52%); assay type: functional
A549 [21] = assay: Cell cycle arrest in human A549 cells assessed as accumulation of cells at G1 phase at 3 uM after 6 hrs by propidium iodide staining-based flow cytometric analysis (reference value: 57.65%); assay type: functional
A549 [22] = assay: Cell cycle arrest in human A549 cells assessed as accumulation of cells at S phase at 3 uM after 6 hrs by propidium iodide staining-based flow cytometric analysis (reference value: 13.85%); assay type: functional

Chain of RAC-alpha serine/threonine-protein kinase (Homo sapiens) (P31749 whole entry): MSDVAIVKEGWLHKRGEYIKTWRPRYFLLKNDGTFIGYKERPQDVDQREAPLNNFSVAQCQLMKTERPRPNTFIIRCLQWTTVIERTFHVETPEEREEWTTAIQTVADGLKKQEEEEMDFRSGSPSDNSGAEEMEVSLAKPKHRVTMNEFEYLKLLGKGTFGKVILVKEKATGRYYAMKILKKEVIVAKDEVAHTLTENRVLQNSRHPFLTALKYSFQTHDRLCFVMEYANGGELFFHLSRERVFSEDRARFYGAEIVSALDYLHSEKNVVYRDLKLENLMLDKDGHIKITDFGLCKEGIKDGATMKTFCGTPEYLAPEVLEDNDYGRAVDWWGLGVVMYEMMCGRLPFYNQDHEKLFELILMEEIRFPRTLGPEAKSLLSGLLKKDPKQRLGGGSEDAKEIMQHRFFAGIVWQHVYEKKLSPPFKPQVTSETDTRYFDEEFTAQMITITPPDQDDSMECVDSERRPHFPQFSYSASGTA

Activity [1] | Activity [8] | Activity [10] | Activity [13] | inhibition [17] | SMILES | Activity (A549 [2]) | inhibition (A549 [3]) | Activity (A549 [4]) | Activity (IMR-90) | Activity (A549 [5]) | Activity (A549 [6]) | Activity (A549 [7]) [%] | Activity (A549 [9]) [%] | Activity (A549 [11]) | Activity (A549 [12]) [%] | Activity (A549 [14]) [%] | Activity (A549 [15]) | Activity (A549 [16]) [%] | Activity (A549 [18]) [%] | Activity (A549 [19]) | also measured
inactive | inactive | Active | Active | inactive | CCCS(=O)(=O)C12OC1C(=O)c1c(OC)ccc(OC)c1C2=O (stereo unspecified) | Tde | Active | Active | Non-Toxic | Tde | Tde | 5.11 | 69 | Tde | 57.9 | 17.13 | 48.76% | 16.31 | 18.26 | Active | Activity (A549 [20]): 6.31 - 8.05%; Activity (A549 [21]): 66.13%; Activity (A549 [22]): 10.31%
inactive | inactive | Active | Active | inactive | CCCCCCCCCS(=O)(=O)C12OC1C(=O)c1c(OC)ccc(OC)c1C2=O (stereo unspecified) | Tde | Active | Active | Non-Toxic | Tde | Tde | 5.43 | 68.84 | Tde | 52.52 | 19.84 | 24.66 - 30.02% | 14.47 | 22.02 | Active | Activity (A549 [20]): 1.89 - 12.93%; Activity (A549 [21]): 65.95%; Activity (A549 [22]): 8.44%
